{"data": "Measurements from different studies", "ALK C1156Y": "ALK tyrosine kinase receptor (ALK, Homo sapiens, UniProt Q9UM73, C1156Y)", "ALK": "ALK tyrosine kinase receptor (ALK, Homo sapiens, UniProt Q9UM73)", "ALK L1196M": "ALK tyrosine kinase receptor (ALK, Homo sapiens, UniProt Q9UM73, L1196M)", "note": "Each line is one published result; the experiments were not run side by side."}
{"SMILES": "O=C(c1ccc(Nc2nccc(-c3cc4ccccc4s3)n2)cc1)N1CCC(N2CCCC2)CC1", "target": "ALK C1156Y", "observed": "binding", "technique": "competition with immobilised ligand", "tested at": "1 µM", "remaining binding [%]": 77}
{"SMILES": "C[C@H]1CCN(c2nccc(-c3cnn4ncccc34)n2)C1", "target": "ALK", "observed": "binding", "tested at": "1 µM", "remaining binding [%]": 82}
{"SMILES": "Nc1ncc2c(n1)-c1c([nH]c3ccc(C#CC4CC4)cc13)CCCC2", "target": "ALK L1196M", "observed": "binding", "technique": "competition with immobilised ligand", "tested at": "1 µM", "remaining binding [%]": 86}
{"SMILES": "COc1cnc(Nc2cccc(S(N)(=O)=O)c2)nc1N1CCN(c2ccccc2)C(=O)C1", "target": "ALK", "observed": "binding", "technique": "competition with immobilised ligand", "tested at": "1 µM", "remaining binding [%]": 100}
{"SMILES": "N[C@H]1CCN(c2nccc(-c3cnn4ncccc34)n2)C1", "target": "ALK L1196M", "observed": "binding", "tested at": "1 µM", "remaining binding [%]": 74}
{"SMILES": "Nc1c(C(=O)NCc2ccc(C(=O)NCCCC3CCCCC3)cc2)cnn1-c1ccccc1", "target": "ALK", "observed": "cell-free assay", "technique": "competition with immobilised ligand", "tested at": "0.1 µM", "remaining binding [%]": 100}
{"SMILES": "C=CC(=O)N1CCC(C(=O)NCC(=O)N2CCN(c3nc(-c4cnc(N)nc4C(F)F)nc(N4CCOCC4)n3)CC2)CC1", "target": "ALK L1196M", "observed": "binding", "technique": "competition with immobilised ligand", "tested at": "1 µM", "remaining binding [%]": 79}
{"SMILES": "CN(CCCC(F)(F)F)c1nccc(-c2cnn3ncccc23)n1", "target": "ALK", "observed": "binding", "tested at": "1 µM", "remaining binding [%]": 97}
{"SMILES": "Cc1noc([C@H]2C[C@@H](c3ccc(C(F)(F)F)cc3)CN(C(=O)N3CCS(=O)(=O)C3)C2)n1", "target": "ALK L1196M", "observed": "cell-free assay", "technique": "competition with immobilised ligand", "tested at": "1 µM", "remaining binding [%]": 100}
{"SMILES": "CN(c1nccc(-c2cnn3ncccc23)n1)C1CC1", "target": "ALK C1156Y", "observed": "binding", "tested at": "1 µM", "remaining binding [%]": 100}
{"SMILES": "O=C(Nc1c[nH]nc1C(=O)NC1CCNCC1)c1cc(F)cc(F)c1", "target": "ALK L1196M", "observed": "binding", "technique": "competition with immobilised ligand", "tested at": "1 µM", "remaining binding [%]": 100}
{"SMILES": "COCCOc1nc(-c2ccc(Cl)nc2)nc2c1CN(C(=O)c1ncn3ccccc13)CC2", "target": "ALK L1196M", "observed": "cell-free assay", "technique": "competition with immobilised ligand", "tested at": "0.1 µM", "remaining binding [%]": 100}
{"SMILES": "c1cncc(-c2cccc(Nc3nccc(NC4CCCCC4)n3)c2)c1", "target": "ALK C1156Y", "observed": "binding", "technique": "competition with immobilised ligand", "tested at": "10 µM", "remaining binding [%]": 37}
{"SMILES": "CC1=C(C#N)[C@@H](c2ccc3[nH]nc(C)c3c2)C(C#N)=C(c2ccc(Cl)cc2)N1", "target": "ALK C1156Y", "observed": "cell-free assay", "technique": "competition with immobilised ligand", "tested at": "1 µM", "remaining binding [%]": 100}
{"SMILES": "CNC(=O)[C@@H]1CC[C@@H](n2c(-c3ccc4cnccc4c3)nc3ccc(C(=O)NCc4cccc(C(N)=O)c4)cc32)C1", "target": "ALK L1196M", "observed": "binding", "technique": "competition with immobilised ligand", "tested at": "1 µM", "remaining binding [%]": 100}
{"SMILES": "CO[C@H]1CC[C@H](CNc2ccc(S(=O)(=O)NC(=O)c3ccc(N4CCN(CC5=C(c6ccc(Cl)cc6)CC(C)(C)CC5)CC4)cc3Oc3cnc4[nH]ccc4c3)cc2[N+](=O)[O-])CC1", "target": "ALK", "observed": "cell-free assay", "technique": "competition with immobilised ligand", "tested at": "1 µM", "remaining binding [%]": 100}
{"SMILES": "O=C(c1ccc(Nc2ncc(Cl)c(-c3cc4ccccc4s3)n2)cc1)N1CCC(N2CCCC2)CC1", "target": "ALK", "observed": "binding", "technique": "competition with immobilised ligand", "tested at": "1 µM", "remaining binding [%]": 68}
{"SMILES": "CCCCN(CCCC)C(=O)CN1C[C@@H](c2cc(OC)c3c(c2)OCO3)[C@H](C(=O)O)[C@H]1CC(C)(C)CCC", "target": "ALK C1156Y", "observed": "cell-free assay", "technique": "competition with immobilised ligand", "tested at": "1 µM", "remaining binding [%]": 95.4}
{"SMILES": "CC1CCCN1c1nccc(-c2cnn3ncccc23)n1 (stereo not shown)", "target": "ALK C1156Y", "observed": "binding", "tested at": "1 µM", "remaining binding [%]": 48}
